In assay [1] the test system is Colon 26. As to the kind of experiment: Antitumor activity at dose 5 mg/kg in murine colon26 cells. Format: functional, Mus musculus.
The target of another assay is Tubulin (Bos taurus, UniProt Q6B856+Q862L2+Q862F3). As to the kind of experiment: Inhibitory activity against tubulin polymerization. Format: protein assay. Summed up:
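Tubulin polymerization was started with GTP. It was followed turbidimetrically at 350 nm at 37 °C, and extent was read after 20 min incubation. IC50 was determined graphically, averaging three independent assays.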

Assay [2] concerns Colon 26. Description: Growth inhibition of colon 26 adenocarcinoma cells by 50 %. The format is functional, cell-based. Conditions: Mus musculus. Summed up: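 Murine Colon 26 adenocarcinoma cells were kept in RPMI-1640 with 10% FBS. Cells were seeded at 1×10^5 cells/ml in 96-well plates and held 24 h at 37 °C in CO2. They were then exposed to a range of compound concentrations for 48 h, and viable cells were counted by MTT dye reduction. IC50 is the mean of three independent assays.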

Assay [3] has as its system Lewis lung carcinoma cell line. As to the kind of experiment: Antitumor activity at dose 40 mg/kg in Lewis lung carcinoma cells (3LL) cells. The format is functional, Mus musculus. Summed up:
(§1)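 Tumor fragments (5 mg) implanted sc on day 0: Colon 26 into CD2F1 mice, Colon 38 or 3LL into BD2F1 mice, HCT-15 into ICR nu/nu mice. Dosing iv on days 7, 11 and 15. On day 21, two caliper diameters were measured; tumor weight = length × width²/2. IR (%) = (1 − T/C) × 100, from mean treated versus control tumor weights.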

Assay [4] has as its system MC-38. As to the kind of experiment: Antitumor activity at dose 10 mg/kg in Murine colon38 cells. The format is functional, Mus musculus. Summed up: as §1
The test system of assay [5] is HCT-15. Description: Antitumor activity at dose 10 mg/kg in HCT-15 cells. Format: functional, Mus musculus. Summed up:
as §1

Assay [6] relates to Colon 26. Description: Antitumor activity at dose 10 mg/kg in murine colon26 cells. The format is functional, Mus musculus. Summed up:
as §1

The test system of assay [7] is MC-38. Description: Antitumor activity at dose 10 mg/kg in colon38 cells. Format: functional, Mus musculus. Summed up: as §1
Assay [8] in a line: (§2) Antitumor activity at dose 40 mg/kg in colon26 cells. The format is functional, Mus musculus. The gist of the method:
as §1

Assay [9] has as its system Colon 26. Described as §2. Format: functional, Mus musculus. Summed up: as §1
Assay [10] relates to HCT-15. Description: Antitumor activity at dose 40 mg/kg in HCT-15 cells. The format is functional, Mus musculus. Summed up:
as §1

The test system of assay [11] is Colon 26. As to the kind of experiment: Antitumor activity at dose 160 mg/kg in murine colon26 cells. The format is functional, Mus musculus.

As to `COc1cc(/C(C#N)=C\c2ccc(C)c(N)c2)cc(OC)c1OC.Cl`, the IR in the assay with Colon 26 [1] was found to be 11%.

As to `COc1ccc(/C=C(/C#N)c2ccccc2)cc1N`, the IC50 against Tubulin is 8000 nM; in the assay on Colon 26 [2], 36 nM.

`COc1cc(/C(C#N)=C\c2ccc(C)c(N)c2)cc(OC)c1OC`: the IC50 against Tubulin was found to be 10000 nM; with Colon 26 [2], 61.7 nM.

Regarding `COc1ccc(/C=C(/C#N)c2cc(OC)c(OC)c(OC)c2)cc1N.Cl`, the IR in [3] is recorded as 59%; with MC-38 [4] it was 75%; with HCT-15 [5], 28%; in the assay with Colon 26 [6], 77%.

In the case of `COc1ccc(/C=C(\C#N)c2cc(OC)c(OC)c(OC)c2)cc1`, the IC50 against Tubulin was above 20000 nM; in the assay on Colon 26 [2], 63.7 nM.

In the assay with Colon 26 [2], `COc1ccc(/C=C\c2cc(OC)c(OC)c(OC)c2)cc1N` showed a half-maximal inhibitory concentration (IC50) of 5.1 nM.

Turning to `COc1ccc(/C=C\c2cc(OC)c(OC)c(OC)c2)cc1N.Cl`, the IR is listed as 65% in [3]; 72% in the assay with MC-38 [7]; 62% in [8]; 69% with Colon 26 [9]; 53% in the assay with HCT-15 [10].

With `COc1cc(/C(C#N)=C\c2ccc(Cl)c(N)c2)cc(OC)c1OC`, the IC50 against Tubulin came out at 6000 nM; in the assay on Colon 26 [2], 58.1 nM.

For `COc1ccc(/C(C#N)=C\c2cc(OC)c(OC)c(OC)c2)cc1N`, the half-inhibitory concentration (IC50) came to 5000 nM at Tubulin and 235 nM in the assay with Colon 26 [2].

On to `COc1ccc(/C=C(/C[N+](C)(C)C)c2cc(OC)c(OC)c(OC)c2)cc1.[I-]`, for which the IC50 was above 20000 nM against Tubulin and above 3000 nM with Colon 26 [2].

As to `COc1ccc(/C=C(/C#N)c2cc(OC)c(OC)c(OC)c2)cc1O`, the results for the IC50 against Tubulin and in the assay on Colon 26 [2] were 5000 nM and 23.5 nM, respectively.

With `COc1ccc(CC(C#N)c2cc(OC)c(OC)c(OC)c2)cn1` (stereo unspecified), the IC50 is above 20000 nM against Tubulin and above 3000 nM in the assay on Colon 26 [2].

`COc1ccc(/C=C(/C#N)c2cc(OC)c(OC)c(OC)c2)cc1`: the results for the half-inhibitory concentration (IC50) at Tubulin and with Colon 26 [2] were 6000 nM and 18 nM, respectively.

As for `COc1ccc(/C=C(/C#N)c2ccc(OC)c(OC)c2)cc1N`, the IC50 came to 7000 nM against Tubulin and 8.1 nM with Colon 26 [2].

On to `COc1ccc(CC(C#N)c2cc(OC)c(OC)c(OC)c2)cc1N` (stereo unspecified), for which the IC50 at Tubulin was determined as 7000 nM; in the assay on Colon 26 [2], 22.5 nM.

In the case of `COc1cc(/C(C#N)=C/c2ccc(C)c(N)c2)cc(OC)c1OC`, the IC50 against Tubulin is above 20000 nM; with Colon 26 [2], 722 nM.

`COc1cc(/C=C\c2ccc(Cl)c(N)c2)cc(OC)c1OC`: the IC50 on Tubulin is 3000 nM; in the assay with Colon 26 [2] it was 68.9 nM.

As for `COc1ccc(/C(=C\c2cc(OC)c(OC)c(OC)c2)C(N)=O)cc1N`, the half-inhibitory concentration (IC50) with Colon 26 [2] stood at 223 nM.

In the case of `COc1ccc(/C=C(/C=O)c2cc(OC)c(OC)c(OC)c2)cc1`, the figures for the IC50 against Tubulin and with Colon 26 [2] were 4000 nM and 213 nM, respectively.

As to `COc1ccc(/C=C(/C#N)c2cc(OC)c(OC)c(OC)c2)cc1[N+](=O)[O-]`, the half-maximal inhibitory concentration (IC50) at Tubulin is 5000 nM; in the assay on Colon 26 [2] it was 135 nM.

As to `COc1ccc(/C=C(\C#N)c2cc(OC)c(OC)c(OC)c2)cc1N`, the figures for the IC50 on Tubulin and with Colon 26 [2] were above 20000 nM and 12.6 nM, respectively.

As for `COc1cc(/C=C\c2ccc(C)c(N)c2)cc(OC)c1OC.Cl`, the IR in the assay on Colon 26 [9] was 62%.

For `COc1ccc(/C=C(/C#N)c2cc(OC)c(OC)c(OC)c2)cc1NC(C)=O`, the values for the IC50 at Tubulin and in the assay on Colon 26 [2] were 10000 nM and 18.3 nM, respectively.

Regarding `COc1cc(/C(C#N)=C\c2ccc(Cl)c(N)c2)cc(OC)c1OC.Cl`, in the assay on Colon 26 [1], the IR is -23%.

Turning to `COc1ccc(/C(C#N)=C\c2ccc(OC)c(N)c2)cc1`, the IC50 stood at 9000 nM against Tubulin and 1430 nM in the assay on Colon 26 [2].

Take `COc1ccc(/C=C(/C#N)c2cc(OC)c(OC)c(OC)c2)cn1`: the IC50 against Tubulin was above 20000 nM; in the assay with Colon 26 [2], 2370 nM.

In the assay with Colon 26 [2], `COc1ccc(/C=C\c2cc(OC)c(OC)c(OC)c2)cc1O` [COMBRETASTATIN A4] yielded a 50% inhibitory concentration (IC50) of 18 nM. For the same compound, in the assay with Colon 26 [11], the IR turned out to be 31%.

In the case of `COc1ccc(/C=C(/C(N)=O)c2cc(OC)c(OC)c(OC)c2)cc1N`, the IC50 against Tubulin is 3000 nM; in the assay on Colon 26 [2], 195 nM.

Turning to `COc1ccc(/C=C(\C#N)c2cc(OC)c(OC)c(OC)c2)cc1[N+](=O)[O-]`, the IC50 is above 20000 nM against Tubulin and above 3000 nM in the assay on Colon 26 [2].

For `COc1ccc(/C=C(/C#N)c2cc(OC)c(OC)c(OC)c2)cc1N`, the values for the half-maximal inhibitory concentration (IC50) against Tubulin and with Colon 26 [2] were 10000 nM and 5.9 nM, respectively.

In the case of `COc1cc(/C=C\c2ccc(C)c(N)c2)cc(OC)c1OC`, the IC50 amounted to 4000 nM on Tubulin and 43.5 nM in the assay with Colon 26 [2].

Turning to `COc1ccc(/C=C(/CN)c2cc(OC)c(OC)c(OC)c2)cc1`, the IC50 against Tubulin was above 20000 nM; with Colon 26 [2] it was above 3000 nM.

`COc1ccc(/C=C(/CO)c2cc(OC)c(OC)c(OC)c2)cc1`: the IC50 against Tubulin was above 20000 nM; with Colon 26 [2] it was 363 nM.

For orientation: IC50 means the concentration that inhibits the measured activity by half. Read a low IC50 as higher potency.

The values above are taken from ChEMBL document CHEMBL1131051, “Novel combretastatin analogues effective against murine solid tumors: design and structure-activity relationships” (J Med Chem, 1998).
